Test results: ChEMBL document CHEMBL2424587, “Antiproliferative activity of abietane diterpenoids against human tumor cells” (J Nat Prod, 2013)
The source made the active and inactive calls. No cut-off for these calls is given here.

What was measured:
HL-60 [1] = experiment: Induction of apoptosis in human HL60 cells after 24 hrs by flow cytometry in presence of MEK2 inhibitor U0126; format: functional, cell-based
HL-60 [2] = experiment: Induction of apoptosis in human HL60 cells assessed as accumulation at sub-G1 phase at 3 uM after 24 hrs by AnnexinV-FITC/propidium iodide staining-based flow cytometry (reference value: 4%)
HL-60 [3] = experiment: Induction of intracellular ROS generation in human HL60 cells at 3 uM after 15 mins to 4 hrs by flow cytometry; format: functional, cell-based
Summary of the method: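 HL-60 cells given 3 μM diterpene for the indicated times, then loaded with H2-DCF-DA. Fluorescence of oxidized H2DCF was measured by flow cytometry. Three independent experiments.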

HL-60 [4] = experiment: Cell cycle arrest in human HL60 cells assessed as accumulation at Sub-G1 phase at 3 uM after 24 hrs by […]propidium iodide staining-based flow cytometry (reference value: 4%); format: functional
HL-60 [5] = experiment: Induction of apoptosis in human HL60 cells after 24 hrs by flow cytometry in presence of MEK1 inhibitor PD98059; format: functional, cell-based
HL-60 [6] = experiment: Induction of apoptosis in human HL60 cells assessed as reduction in mitochondrial membrane potential at 3 uM after 24 hrs by JC-1 staining-based flow cytometry in presence of bongkrekic acid; format: functional, cell-based
Summary of the method: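 HL-60 cells exposed to 3 μM diterpene for 24 h alongside permeability transition pore inhibitors cyclosporin A (25 μM, 24 h) or bongkrekic acid (25−50 μM, 24 h). Apoptosis was scored by flow cytometry. Mitochondrial membrane potential was read by JC-1 fluorescence on flow cytometry.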

HL-60 [7] = experiment: Induction of apoptosis in human HL60 cells after 24 hrs by flow cytometry in presence of JNK/SAPK inhibitor SP600125; format: functional, cell-based
HL-60 [8] = experiment: Cytotoxicity against human HL60 cells overexpressing Bcl-XL protein after 72 hrs by MTT assay; format: functional, cell-based; settings: HL-60, 72 h
HL-60 [9] = experiment: Induction of apoptosis in human HL60 cells assessed as procaspase-9 cleavage at 3 uM after 24 hrs by immunoblotting analysis; format: functional, cell-based
Summary of the method: (§1)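 HL-60 cells treated 24 h with 3 μM; immunoblots of lysates probed with antibodies that recognize both pro-caspases and cleaved caspases, and for PARP.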

HL-60 [10] = experiment: Induction of apoptosis in human HL60 cells assessed as hypodiploid cells at 3 uM after 24 hrs by flow cytometry (reference value: 4.4 +/- 0.8%); format: functional
HL-60 [11] = experiment: Cell cycle arrest in human HL60 cells assessed as accumulation at G1 phase at 3 uM after 24 hrs by […]propidium iodide staining-based flow cytometry (reference value: 43%); format: functional
HL-60 [12] = experiment: Induction of ROS-mediated cell death in human HL60 cells at 3 uM after 15 mins to 4 hrs by flow cytometry in presence of NAC; format: functional, cell-based
HL-60 [13] = experiment: Induction of apoptosis in human HL60 cells assessed as abundant vacuoles at 3 uM after 24 hrs by transmission electron microscopy; format: functional, cell-based
Summary of the method: (§2)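 HL-60 cells incubated 24 h with 3 μM compound and examined by transmission electron microscopy for ultrastructural changes.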

HL-60 [14] = experiment: Induction of apoptosis in human HL60 cells after 24 hrs by flow cytometry in presence of p38 MAPK inhibitor SB203580 (reference value: 15.1 +/- 3.8%); format: functional
HL-60 [15] = experiment: Induction of apoptosis in human HL60 cells assessed as fragmented and/or condensed nuclei at 3 uM after 24 hrs by transmission electron microscopy; format: functional, cell-based; summary of the method: as §2
HL-60 [16] = experiment: Induction of apoptosis in human HL60 cells assessed as dense perinuclear condensation at 3 uM after 24 hrs by transmission electron microscopy; format: functional, cell-based; summary of the method: as §2
HL-60 [17] = experiment: Cell cycle arrest in human HL60 cells assessed as accumulation at G2-M phase at 3 uM after 24 hrs by […]propidium iodide staining-based flow cytometry (reference value: 4%); format: functional
HL-60 [18] = experiment: Induction of apoptosis in human HL60 cells assessed as procaspase-7 cleavage at 3 uM after 24 hrs by immunoblotting analysis; format: functional, cell-based; summary of the method: as §1
HL-60 [19] = experiment: Induction of apoptosis in human HL60 cells assessed as decrease in Bax level by Western blotting analysis; format: functional, cell-based
Summary of the method: (§3)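 HL-60 cells incubated with the diterpene; whole-cell lysates probed by Western blot for Bcl-2 family proteins, with β-actin as loading control.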

HL-60 [20] = experiment: Induction of apoptosis in human HL60 cells assessed as decrease in Bcl-2 level by Western blotting analysis; format: functional, cell-based; summary of the method: as §3

Row | Structure (SMILES) | Activity (HL-60 [1]) | Activity (HL-60 [2]) | Activity (HL-60 [3]) | Activity (HL-60 [4]) | Activity (HL-60 [5]) | Activity (HL-60 [6]) | Activity (HL-60 [7]) | IC50 (HL-60 [8]) | Activity (HL-60 [9]) | Activity (HL-60 [10]) | Activity (HL-60 [11]) | Activity (HL-60 [12]) | Activity (HL-60 [13]) | Activity (HL-60 [14]) | Activity (HL-60 [15]) | Activity (HL-60 [16]) | Activity (HL-60 [17]) | Activity (HL-60 [18]) | Activity (HL-60 [19]) | Activity (HL-60 [20])
1 | COc1ccc(C(=O)OC2=C(C(C)C)C(=O)C3=C(C2=O)[C@@]2(C)CCCC(C)(C)[C@@H]2[C@H](O)[C@H]3OC(C)=O)cc1 | Active | 8% | inactive | 28% | Active | Active | Active | 2900 nM | Active | 34.5% | – | – | – | – | – | – | – | – | – | –
2 | CC(=O)O[C@H]1C2=C(C(=O)C(OC(=O)c3ccccc3)=C(C(C)C)C2=O)[C@@]2(C)CCCC(C)(C)[C@@H]2[C@@H]1OC(=O)c1ccccc1 | Active | – | – | 40% | Active | Active | Active | 1100 nM | Active | 48% | 30% | inactive | Active | Active | Active | Active | 16% | Active | – | –
3 | CC(=O)O[C@H]1C2=C(C(=O)C(OC(=O)c3ccc(Cl)cc3)=C(C(C)C)C2=O)[C@@]2(C)CCCC(C)(C)[C@@H]2[C@@H]1O | – | 9% | – | 32% | – | Active | – | 2200 nM | Active | 40.4% | – | inactive | – | Active | – | – | – | – | Active | Active
